# Hits are enriched below; roughly 2.4% of the tested compounds scored in any of these assays.
# Rin1-Abl PPI inh: inhibitors of human Rin1-Abl protein interaction. P00519+Q13671. TR-FRET Rin1/Abl binding, biochemical. inhibition, % at 7.35 µM. 0.4% of 360,000 active. AID 588664; in the data active = inhibition above about 5%, passing the limit was not always enough
# Rpn11 block: Rpn11 (human) deubiquitinase inhibition; human 26S proteasome, Ub4-pepOG fluorescence polarization; 20S core pre-blocked with epoxomicin; 0.59% of 360,000 active; inhibition, % at 20 µM; O00487; AID 588493;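 active = inhibition at 20 µM, scaled to each plate's controls, above about 33%, limit read from the data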
# Target sequence (O00487 whole entry, looked up): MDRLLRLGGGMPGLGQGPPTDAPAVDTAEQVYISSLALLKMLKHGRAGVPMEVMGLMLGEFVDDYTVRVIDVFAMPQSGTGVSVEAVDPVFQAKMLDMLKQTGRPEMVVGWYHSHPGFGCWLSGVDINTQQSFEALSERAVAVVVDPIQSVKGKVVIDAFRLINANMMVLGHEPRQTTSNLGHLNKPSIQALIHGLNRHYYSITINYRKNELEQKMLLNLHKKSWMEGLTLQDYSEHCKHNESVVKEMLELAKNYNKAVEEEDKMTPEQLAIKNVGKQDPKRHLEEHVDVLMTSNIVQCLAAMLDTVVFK
# HNF4A DNA FP: change in binding of human HNF4 alpha to DNA; HNF4a-FITC DNA binding, fluorescence polarization, 1 h; activity change, % at 10 µM; 0.3% of 360,000 active; AID 1224865; in the data active = activity change above about 30%, passing the limit was not always enough
# Neddyl block: blocks human cullin neddylation; TR-FRET cullin neddylation, biochemical; P61081+Q13564; 0.58% of 360,000 active; inhibition, % at 25 µM; AID 651699; in the data active = inhibition above about 36%
# CSN deneddyl inh: inhibitors of human CSN-mediated cullin deneddylation | Q92905 | inhibition, % at 12.5 µM | AID 651999 | Purified CSN, SCF-Nedd8-OG deneddylation, fluorescence polarization | 0.38% of 360,000 active;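 active = pattern-corrected inhibition above about 35%, with an unprinted fluorescence ratio check between 0.5 and 1.5, limit read from the data, passing the limit was not always enough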
# Target sequence (Q92905 whole entry, looked up, one chain of several): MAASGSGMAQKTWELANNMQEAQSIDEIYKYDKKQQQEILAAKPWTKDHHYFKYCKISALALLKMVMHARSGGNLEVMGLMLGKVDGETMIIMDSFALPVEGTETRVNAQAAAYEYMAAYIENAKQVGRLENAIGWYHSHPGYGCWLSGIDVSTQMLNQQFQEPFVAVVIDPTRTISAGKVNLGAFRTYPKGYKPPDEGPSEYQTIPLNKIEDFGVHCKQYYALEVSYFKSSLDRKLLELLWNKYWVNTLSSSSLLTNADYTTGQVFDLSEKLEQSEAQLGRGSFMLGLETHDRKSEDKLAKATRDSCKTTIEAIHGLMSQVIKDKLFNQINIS
#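 Assay system: Purified human Csn5 enzyme expressed in HEK293T cells | Amount: Enzyme 0.24 nM | Measured by: Fluorescence polarization readout | Medium: Tris/NaCl/DTT buffer, pH 7.5 | Compound dosing: One concentration, 12.5 µM, 0.25% DMSO | Times: 90 min incubation of compound, enzyme and substrate at room temperature | Control set: no-enzyme wells high, enzyme-with-substrate wells low | Read-out: % inhibition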
# TPT1 inhibitor: blocks Candida albicans tRNA 2'-phosphotransferase; recombinant caTPT1, FP RNA substrate dephosphorylation; inhibition, % at 5 µM; 0.81% of 300,000 active;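 active = inhibition above the mean of all tested compounds plus 3 SD, set per screening campaign, cut at about 24% in these data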
# Rin1-Abl confirm: confirmation of inhibitors of human Rin1-Abl interaction | inhibition, % at 7.35 µM | AID 602124 | TR-FRET Rin1-Abl binding, purified proteins | shares compounds with Rin1-Abl PPI inh | 49% of 1,300 active
# GFP quench: GFP fluorescence interference artifact. inhibitors/quenchers counterscreen. 8.5% of 1,300 active. inhibition, % at 6.75 µM. shares compounds with Rin1-Abl PPI inh;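 note: ABL1-eGFP fusion protein alone without its partner RIN1-SBP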
# GFP quench dose: quenches GFP in dose response, Rin1-Abl counter-screen; 230 tested, under 10 active; IC50, µM; GFP fluorescence interference/quenching counterscreen; shares compounds with Rin1-Abl PPI inh; call rule not given here;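 note: ABL1-eGFP fusion protein alone without its RIN1 binding partner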
# Numbers stand for hits; n = inactive; x = no result shown. Cut-off read from the data, not from the text of the source, unless noted: active = inhibition above about 6.5%; inactive = the rest.
SMILES,Rin1-Abl PPI inh,Rpn11 block,HNF4A DNA FP,Neddyl block,CSN deneddyl inh,TPT1 inhibitor,Rin1-Abl confirm,GFP quench,others
O=[N+]([O-])c1cccc(-n2nnnc2CN2CCCC2)c1,n,n,n,n,n,n,x,x,
CCOC(=O)c1sc(NC(=O)C2CCCCC2)nc1C,n,n,n,n,n,n,x,x,
Cc1cc(S(=O)(=O)N2CCN(C(=O)CCC(=O)N3CCOCC3)CC2)ccc1Br,16,n,n,n,n,n,21,n,GFP quench dose=n
CCOC(=O)c1nc(-c2ccc(OC)c(OC)c2)no1,n,n,n,n,n,n,x,x,
CC1(C)C(=O)OC(c2c(F)c(F)c(F)c(F)c2F)C2(CCCCC2)C1=O (stereo not drawn),7.5,n,n,n,n,n,n,n,
N#Cc1c(-c2ccccc2)c(C#N)c2nc3ccccc3n2c1N,n,n,n,n,n,n,x,x,
COc1cccc(-n2c(O)c(C=NCc3ccccn3)c3ccccc3c2=O)c1,n,n,n,n,n,n,x,x,
CCOc1ccc2nc(N(CCN(C)C)C(=O)c3cc4ccccc4cc3OC)sc2c1,17,n,n,n,n,n,17,n,GFP quench dose=n
CC(=O)Nc1ccc(NC(=O)C(C)OC(=O)[C@@H]2CCCN2C(=O)c2cccs2)cc1 (stereo partly drawn),n,n,n,n,n,x,x,x,
O=C(CN1C(=O)NC(Cc2c[nH]c3ccccc23)C1=O)NCCc1ccccc1 (stereo not drawn),n,n,n,n,n,n,x,x,
O=S(=O)(c1ccc2ccccc2c1)N1CCN(c2ccc(O)cc2)CC1,n,n,n,n,n,x,x,x,
C/C(=N/Nc1ccc(C(=O)O)cc1)c1ccc(O)c(O)c1O,28.7,n,n,n,n,n,31.8,8.4,
CCCCC[C@@H]1C=C(C(=O)O)[C@H](c2ccc(Cl)cc2)N1S(=O)(=O)c1ccc(C)cc1,8.2,n,n,n,n,x,n,n,
CC(=O)NC(c1ccccc1)c1cc(Cl)c2cccnc2c1O (stereo not drawn),12,n,n,n,n,n,10,n,
Cc1cc2nc3ccc(N(C)C)cc3nc2cc1N,15,n,n,79,n,n,n,34,
Fc1ccc(-c2nnc3ccc(N4CCCC4)nn23)cc1,n,n,n,n,n,n,x,x,
Cc1cccc(N/N=C/c2ccc(O)c(O)c2O)c1,26,n,n,n,n,n,23,13,
COc1cc2c(cc1O)C(Cc1ccc(O)cc1)[N+](C)([O-])CC2 (stereo not drawn),n,n,n,n,n,n,x,x,
O=Cc1cccc(OC(=O)Nc2ccccc2)c1,n,n,n,n,n,n,x,x,
N#CCSc1nc2cc(C(=O)N3CCCC3)ccc2c(=O)n1Cc1ccccc1,n,n,n,n,n,n,x,x,
Cc1onc(-c2c(F)cccc2Cl)c1C(=O)OCC(=O)NC(c1ccccc1)c1ccccc1,n,n,n,n,n,n,x,x,
CN(Cc1nccn1C)C(=O)CC1C(=O)NCCN1CC(c1ccccc1)c1ccccc1 (stereo not drawn),n,n,n,n,n,n,x,x,
COc1ccc(CC(=O)OCC(=O)Nc2ncc(Cl)c(C)c2Cl)cc1,n,n,n,n,n,x,x,x,
COc1ccc(/C(C)=N/NC(=O)c2ccccc2N)cc1,n,n,n,n,n,n,x,x,
CCC(=O)c1ccc(OCC(=O)Nc2cccc(S(=O)(=O)N3CCCCCC3)c2)cc1,n,n,n,n,n,x,x,x,
SMILES,Rin1-Abl PPI inh,Rpn11 block,HNF4A DNA FP,Neddyl block,CSN deneddyl inh,TPT1 inhibitor,Rin1-Abl confirm,GFP quench,others
COc1ccc(/C=N/NC(=O)CCCCCNC(=O)c2ccccc2)cc1,n,n,n,n,n,n,x,x,
Cc1ccc(OCC(=O)NNC(=O)C(=O)N2CCCC2)c(C)c1,n,n,n,n,n,n,x,x,
O=C(CSc1ccccc1)N/N=C/c1ccccc1O,n,n,n,n,n,n,x,x,
Oc1c(CN2CCCCC2)cc(Br)c2cccnc12,11,n,n,n,n,n,8.0,n,
CC(=O)N1CCN(S(=O)(=O)c2cccc(C(=O)OCc3cccc(F)c3)c2)CC1,n,n,n,n,n,x,x,x,
Oc1ccc(/C=N/N2CCOCC2)c(O)c1O,30,n,n,n,n,n,33,n,GFP quench dose=n
Oc1c(Cl)cc(CN2CCOCC2)c2cccnc12,7.4,n,n,n,n,x,n,n,
CCC(C)c1ccc(S(=O)(=O)N2CC(=O)Nc3ccccc32)cc1 (stereo not drawn),5.8,n,n,n,n,n,n,n,
CCCc1ncc(CN2CCC(C(=O)Nc3cccc(-c4cscn4)c3)CC2)cn1,36,n,n,n,n,n,19,n,GFP quench dose=n
CC(=O)NC(c1ccc(N(C)C)cc1)c1cc(Cl)c2cccnc2c1O (stereo not drawn),6.6,n,n,n,n,x,6.9,n,
COc1ccccc1CC(NC(C)=O)C(=O)NC1CCN(S(=O)(=O)c2ccc(NC(C)=O)cc2)CC1 (stereo not drawn),12,n,n,n,n,n,n,n,
O=C(CCN1C(=O)/C(=C\C=C\c2ccccc2)SC1=S)Nc1ccc(C(=O)O)cc1,n,n,n,n,n,n,x,x,
COc1ccc(C(=O)NC(=S)Nc2cccnc2)cc1OC,8.9,n,n,n,n,n,n,n,
CSc1ccc(CCNS(=O)(=O)c2csc(C(N)=O)c2)cc1,n,n,n,n,n,n,x,x,
CC1N(C)c2cc(NC(=O)c3ccco3)c(P(=O)(Nc3ccc([N+](=O)[O-])cc3)N3CCOCC3)cc2C1(C)C (stereo not drawn),n,n,n,n,n,n,x,x,
COc1ccc(OC)c(C(c2c(C)[nH][nH]c2=O)c2c(C)[nH][nH]c2=O)c1,7.9,n,n,n,n,n,n,n,
COC(=O)c1ccc(CSc2nnc(-c3ccccc3)n2C)o1,23,n,n,n,n,n,32,n,GFP quench dose=n
Cc1ccc(NC(=S)N2CCCC2)cc1Cl,n,n,n,n,n,x,x,x,
O=[N+]([O-])c1nccn1CCCCCCN1CCOCC1,n,n,n,n,n,x,x,x,
O=c1cc(-c2ccccc2)oc2cc(O)ccc12,64,n,n,n,n,x,n,n,
O=C(O)c1ccc2nc(-c3ccco3)c(-c3ccco3)nc2c1,14,n,n,n,n,x,n,n,
COc1cc(O)c(C(C)=O)c(CC(=O)O)c1,20,n,n,n,35,n,25,n,GFP quench dose=n

# Compound activity: PubChem, several laboratories
